ChEMBL document CHEMBL4616671, “Identification of N-Phenyl-7H-pyrrolo[2,3-d]pyrimidin-4-amine Derivatives as Novel, Potent, and Selective NF-κB Inducing Kinase (NIK) Inhibitors for the Treatment of Psoriasis” (J Med Chem, 2020)
Activity calls are given as the source filed them. No cut-off for these calls is given here.

Key:
[1] = molecular target: T1, Mitogen-activated protein kinase kinase kinase 14 (Homo sapiens, UniProt Q99558); assay: Inhibition of recombinant N-terminal GST-fused human NIK (319 to 947 residues) expressed in baculovirus expression system incubated for 120 mins in presence of ATP by ADP-glo based luminescence assay
T1 sequence (Q99558 whole entry, the tested form may be a part): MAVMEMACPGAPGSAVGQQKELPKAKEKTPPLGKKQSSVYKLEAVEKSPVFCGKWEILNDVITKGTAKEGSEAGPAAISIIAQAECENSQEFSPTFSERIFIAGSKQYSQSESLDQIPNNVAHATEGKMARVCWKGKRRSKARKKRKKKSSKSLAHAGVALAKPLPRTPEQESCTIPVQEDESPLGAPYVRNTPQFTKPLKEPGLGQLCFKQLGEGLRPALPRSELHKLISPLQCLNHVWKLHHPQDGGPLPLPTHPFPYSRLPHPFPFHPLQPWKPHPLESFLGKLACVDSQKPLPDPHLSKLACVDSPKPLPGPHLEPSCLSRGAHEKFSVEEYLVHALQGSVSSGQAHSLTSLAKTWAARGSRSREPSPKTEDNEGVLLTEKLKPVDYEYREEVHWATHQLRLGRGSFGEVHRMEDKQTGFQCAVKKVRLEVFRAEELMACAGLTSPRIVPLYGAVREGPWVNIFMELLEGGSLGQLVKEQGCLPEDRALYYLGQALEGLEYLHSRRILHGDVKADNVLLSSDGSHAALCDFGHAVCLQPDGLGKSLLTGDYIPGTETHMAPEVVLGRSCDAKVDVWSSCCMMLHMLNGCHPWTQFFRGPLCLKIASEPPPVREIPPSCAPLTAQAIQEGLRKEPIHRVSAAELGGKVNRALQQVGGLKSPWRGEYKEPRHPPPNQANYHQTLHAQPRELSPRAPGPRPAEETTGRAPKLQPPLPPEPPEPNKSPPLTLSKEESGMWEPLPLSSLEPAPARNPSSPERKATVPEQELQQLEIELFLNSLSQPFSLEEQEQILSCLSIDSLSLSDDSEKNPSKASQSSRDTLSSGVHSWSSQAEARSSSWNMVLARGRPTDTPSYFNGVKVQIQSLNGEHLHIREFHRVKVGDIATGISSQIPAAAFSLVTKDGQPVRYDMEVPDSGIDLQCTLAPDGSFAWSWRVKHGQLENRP
Method in brief: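 ADP-Glo luminescence assay with recombinant human MAP3K14. Buffer: Tris pH 7.5, 2 mM DTT, 2 mM MgCl₂, 100 µM Na₃VO₄, 0.02 mg/mL BSA, 5% DMSO; ATP 10 µM. Reaction 120 min at room temperature; ADP-Glo reagent 40 min, then detection reagent 40 min. Mean ± SD from two independent experiments.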

[2] = molecular target: T1, Mitogen-activated protein kinase kinase kinase 14; assay: Inhibition of human NIK using myelin basic protein as substrate in presence of [gamma33P]ATP by hotspot assay
[3] = molecular target: Leucine-rich repeat serine/threonine-protein kinase 2 (Homo sapiens, UniProt Q5S007); assay: Inhibition of human LRRK2 using [RLGRDKYKTLRQIRQ] as substrate in presence of [gamma33P]ATP by hotspot assay
Chain of Leucine-rich repeat serine/threonine-protein kinase 2 (Q5S007 whole entry): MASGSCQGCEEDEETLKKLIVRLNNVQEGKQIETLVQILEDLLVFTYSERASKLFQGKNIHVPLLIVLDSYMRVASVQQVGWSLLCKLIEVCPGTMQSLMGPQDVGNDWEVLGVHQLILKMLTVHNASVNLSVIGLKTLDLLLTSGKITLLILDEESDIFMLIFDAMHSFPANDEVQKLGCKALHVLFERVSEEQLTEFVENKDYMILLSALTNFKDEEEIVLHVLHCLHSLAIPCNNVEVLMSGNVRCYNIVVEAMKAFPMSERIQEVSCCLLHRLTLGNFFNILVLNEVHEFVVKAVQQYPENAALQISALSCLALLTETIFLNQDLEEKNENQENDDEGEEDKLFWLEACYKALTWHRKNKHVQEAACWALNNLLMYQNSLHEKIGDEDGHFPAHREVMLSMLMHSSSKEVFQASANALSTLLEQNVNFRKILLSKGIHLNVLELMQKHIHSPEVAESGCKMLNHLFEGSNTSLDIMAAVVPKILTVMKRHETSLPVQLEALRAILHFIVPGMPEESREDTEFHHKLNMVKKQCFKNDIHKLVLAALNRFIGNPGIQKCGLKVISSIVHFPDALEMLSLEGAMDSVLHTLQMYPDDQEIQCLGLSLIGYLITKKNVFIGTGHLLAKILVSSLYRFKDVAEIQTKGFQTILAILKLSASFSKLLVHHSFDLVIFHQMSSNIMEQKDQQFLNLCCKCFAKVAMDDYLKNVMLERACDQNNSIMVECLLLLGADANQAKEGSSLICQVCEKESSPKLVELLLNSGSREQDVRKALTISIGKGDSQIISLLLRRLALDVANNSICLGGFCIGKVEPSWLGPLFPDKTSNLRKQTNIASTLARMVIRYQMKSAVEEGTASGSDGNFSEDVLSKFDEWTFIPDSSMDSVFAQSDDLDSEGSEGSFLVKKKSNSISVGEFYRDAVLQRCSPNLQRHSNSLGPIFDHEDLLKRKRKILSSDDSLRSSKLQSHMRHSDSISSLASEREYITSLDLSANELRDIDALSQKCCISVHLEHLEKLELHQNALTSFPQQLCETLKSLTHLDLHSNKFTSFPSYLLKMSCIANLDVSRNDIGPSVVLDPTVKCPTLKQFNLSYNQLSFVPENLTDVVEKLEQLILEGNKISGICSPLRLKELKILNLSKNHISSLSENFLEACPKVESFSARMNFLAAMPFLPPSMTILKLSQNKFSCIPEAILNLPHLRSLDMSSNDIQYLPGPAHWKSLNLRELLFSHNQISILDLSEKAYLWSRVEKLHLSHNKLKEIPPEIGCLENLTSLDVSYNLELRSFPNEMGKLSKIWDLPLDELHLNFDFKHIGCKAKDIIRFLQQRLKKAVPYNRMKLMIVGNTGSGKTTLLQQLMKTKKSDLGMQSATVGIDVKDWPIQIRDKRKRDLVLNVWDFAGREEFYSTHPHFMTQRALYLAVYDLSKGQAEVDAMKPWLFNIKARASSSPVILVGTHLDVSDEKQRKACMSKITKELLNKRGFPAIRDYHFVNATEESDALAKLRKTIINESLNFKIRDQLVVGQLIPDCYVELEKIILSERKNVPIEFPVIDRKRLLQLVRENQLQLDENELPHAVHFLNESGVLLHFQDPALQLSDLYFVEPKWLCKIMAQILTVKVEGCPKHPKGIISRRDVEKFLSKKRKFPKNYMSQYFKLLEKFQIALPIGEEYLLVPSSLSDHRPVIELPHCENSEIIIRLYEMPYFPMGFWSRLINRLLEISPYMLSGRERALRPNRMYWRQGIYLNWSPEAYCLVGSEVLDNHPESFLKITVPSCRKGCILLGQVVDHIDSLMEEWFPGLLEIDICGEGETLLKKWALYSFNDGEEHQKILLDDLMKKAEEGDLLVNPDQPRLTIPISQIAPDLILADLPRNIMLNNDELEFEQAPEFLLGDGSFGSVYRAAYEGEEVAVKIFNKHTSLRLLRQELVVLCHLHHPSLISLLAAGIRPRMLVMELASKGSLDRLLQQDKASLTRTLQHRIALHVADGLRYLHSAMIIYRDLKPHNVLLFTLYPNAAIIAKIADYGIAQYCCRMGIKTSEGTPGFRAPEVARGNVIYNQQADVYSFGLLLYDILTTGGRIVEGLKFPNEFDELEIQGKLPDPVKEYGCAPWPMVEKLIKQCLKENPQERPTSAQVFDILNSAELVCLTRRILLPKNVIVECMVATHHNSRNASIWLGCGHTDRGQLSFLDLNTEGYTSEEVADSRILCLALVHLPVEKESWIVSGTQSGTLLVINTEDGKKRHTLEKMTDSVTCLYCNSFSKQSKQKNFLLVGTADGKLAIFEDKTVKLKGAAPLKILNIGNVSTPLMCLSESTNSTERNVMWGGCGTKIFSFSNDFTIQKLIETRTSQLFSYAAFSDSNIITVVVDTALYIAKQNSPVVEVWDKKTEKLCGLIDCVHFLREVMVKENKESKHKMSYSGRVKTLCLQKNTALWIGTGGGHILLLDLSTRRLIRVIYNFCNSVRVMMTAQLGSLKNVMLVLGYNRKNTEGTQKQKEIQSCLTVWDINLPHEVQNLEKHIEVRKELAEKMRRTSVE

[4] = molecular target: Tyrosine-protein kinase JAK1 (Homo sapiens, UniProt P23458); assay: Inhibition of human JAK1 using poly[Glu:Tyr] (4:1) as substrate in presence of [gamma33P]ATP by hotspot assay
[5] = system: J774; assay: Antiinflammatory activity in mouse J774 cells assessed as inhibition of LPS-induced NO production at 1 uM preincubated for 2 hrs followed by LPS stimulation and measured after 22 hrs by Griess reagent based assay relative to control; format: functional
Method in brief: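 J774 macrophages seeded at 2*10^4 cells/mL, 24 h at 37 °C 5% CO₂; compound in DMSO at 1 µM, 3 replicate wells, 2 h pre-incubation, then LPS at 1 ug/mL final for 22 h. Supernatant nitrite read with Griess reagent at 540 nm against a sodium nitrite standard curve. Inhibition % = (model − compound)/(model − control) NO ×100; mean ± SD, three independent experiments.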

[6] = species on record: Homo sapiens; assay: Selectivity ratio of IC50 for human Aurora B to IC50 for human NIK
[7] = species on record: Homo sapiens; assay: Selectivity ratio of IC50 for human LRRK2 to IC50 for human NIK
[8] = Elimination half life in rat liver microsomes incubated for 10 mins followed by potassium phosphate buffer addition and measured after 5 to 60 mins by LC-MS/MS analysis; format: ADME, Microsome; conditions: read-out: beta t1/2
Method in brief: (§1)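 Rat, dog, monkey or human liver microsomes pre-incubated with compound at 37 °C for 10 min; reaction started after pre-warming and stopped at 5, 15, 30, 60 min with chilled quench containing tolbutamide and labetalol. No-cofactor control in 100 mM potassium phosphate for 60 min. LC-MS/MS analysis; first-order fit: k = −slope, T1/2 = 0.693/k, CLint = k/microsomal protein concentration.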

[9] = Intrinsic clearance in dog liver microsomes assessed as per mg of protein incubated for 10 mins followed by potassium phosphate buffer addition and measured after 5 to 60 mins by LC-MS/MS analysis; format: ADME, Canis lupus familiaris, Microsome; conditions: read-out: CLH; method in brief: as §1
[10] = Intrinsic hepatic clearance in human; format: ADME
Method in brief: (§2)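 Scaled from microsomal intrinsic clearance: CLint,in vitro × microsomal protein per g liver × liver weight per kg body weight.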

[11] = Intrinsic hepatic clearance in monkey; format: ADME, Macaca mulatta; conditions: rhesus monkey, in vivo; method in brief: as §2
[12] = Intrinsic hepatic clearance in rat; format: ADME; conditions: in vivo; method in brief: as §2
[13] = Half life in Sprague-Dawley rat at 1 mg/kg, iv administered as single bolus dose by LC-MS/MS analysis; format: ADME, organism-based; conditions: in vivo
[14] = AUC (0 to infinity) in Sprague-Dawley rat at 10 mg/kg, po administered via gavage by LC-MS/MS analysis; format: ADME, organism-based; set-up: dose 10 mg/kg, time infinity, route oral; conditions: in vivo
Method in brief: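 Single oral gavage in SD rats, 3 per group, as a suspension in saline with 0.5% CMC-Na and 0.2% Tween 80, 1 mg/mL. Plasma protein-precipitated with ACN containing internal standards, then LC-MS/MS. AUC0-∞ by linear trapezoidal rule, noncompartmental analysis. Mean ± SD of three rats.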

[15] = molecular target: Mitogen-activated protein kinase kinase kinase 14 (Mus musculus) (UniProt Q9WUL6); assay: Inhibition of NIK in mouse J774 cells assessed as reduction in LPS-induced TNFalpha mRNA level by SYBR green dye-based quantitative PCR analysis; format: cell-based
Chain of Mitogen-activated protein kinase kinase kinase 14 (Mus musculus) (Q9WUL6 whole entry): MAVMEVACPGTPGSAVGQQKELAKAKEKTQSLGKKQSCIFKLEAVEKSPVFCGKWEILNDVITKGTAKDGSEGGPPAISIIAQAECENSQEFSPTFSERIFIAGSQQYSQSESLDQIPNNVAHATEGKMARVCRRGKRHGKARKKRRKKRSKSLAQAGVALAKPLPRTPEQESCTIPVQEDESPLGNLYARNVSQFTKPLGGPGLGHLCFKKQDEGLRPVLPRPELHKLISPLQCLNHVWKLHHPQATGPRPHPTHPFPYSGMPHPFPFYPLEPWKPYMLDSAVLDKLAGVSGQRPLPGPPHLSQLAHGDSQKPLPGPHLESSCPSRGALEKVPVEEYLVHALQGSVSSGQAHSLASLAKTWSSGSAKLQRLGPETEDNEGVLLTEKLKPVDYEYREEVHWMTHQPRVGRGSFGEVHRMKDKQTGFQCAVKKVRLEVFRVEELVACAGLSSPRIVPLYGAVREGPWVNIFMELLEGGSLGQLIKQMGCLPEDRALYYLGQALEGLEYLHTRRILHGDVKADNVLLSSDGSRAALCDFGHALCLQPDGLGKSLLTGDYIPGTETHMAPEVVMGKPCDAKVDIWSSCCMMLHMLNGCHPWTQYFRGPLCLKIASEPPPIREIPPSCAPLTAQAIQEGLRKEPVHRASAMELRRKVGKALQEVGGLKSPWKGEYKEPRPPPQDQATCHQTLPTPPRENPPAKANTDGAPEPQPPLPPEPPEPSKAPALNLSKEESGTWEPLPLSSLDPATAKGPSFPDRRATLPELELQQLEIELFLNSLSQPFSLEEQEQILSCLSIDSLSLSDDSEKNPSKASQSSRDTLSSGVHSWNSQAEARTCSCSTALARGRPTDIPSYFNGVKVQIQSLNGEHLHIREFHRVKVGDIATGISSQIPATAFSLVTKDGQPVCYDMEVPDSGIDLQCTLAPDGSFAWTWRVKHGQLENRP
Method in brief: (§3)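 LPS-stimulated J774 macrophages; mRNA quantified by qPCR using 4 µL cDNA plus 16 µL master mix per reaction. Mean ± SD of three biological replicates; significance by two-tailed Student's t-test against the model group.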

[16] = system: J774; assay: Antiinflammatory activity in mouse J774 cells assessed as reduction in LPS-induced IL-1 beta mRNA level by SYBR green dye-based quantitative PCR analysis; format: functional, cell-based; method in brief: as §3
[17] = system: Mus musculus; assay: Protection against IMQ-induced dermatitis in C57 mouse model of psoriasis assessed as reduction in skin swelling at 60 to 120 mg/kg, ig administered once daily starting from day 3 post IMQ-challenge and measured 2 days post-last dose of IMQ; format: functional, organism-based
Method in brief: (§4)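 C57 mice given 5% imiquimod cream on the back once daily for 7 days; intragastric dosing 60 or 120 mg/kg once daily from day 3 to end, n = 6 per group. Dorsal skin phenotype assessed by imaging.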

[18] = system: Mus musculus; assay: Protection against IMQ-induced dermatitis in C57 mouse model of psoriasis assessed as reduction in roughness at 60 to 120 mg/kg, ig administered once daily starting from day 3 post IMQ-challenge and measured 2 days post-last dose of IMQ; format: functional, organism-based; method in brief: as §4
[19] = system: Mus musculus; assay: Protection against IMQ-induced dermatitis in C57 mouse model of psoriasis assessed as reduction in dermal scales at 120 mg/kg, ig administered once daily starting from day 3 post IMQ-challenge and measured 2 days post-last dose of IMQ; format: functional, organism-based; method in brief: as §4
[20] = system: Mus musculus; assay: Suppression of IMQ-induced psoriasis in C57 mouse assessed as reduction in spleen index at 60 mg/kg, ig administered once daily starting from day 3 post IMQ-challenge and measured 2 days post-last dose of IMQ; format: functional, organism-based
Method in brief: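 IMQ-induced C57 mice (5% cream daily 7 days; i.g. daily from day 3 at the stated dose, n = 6). Spleen weighed per mouse at end of study.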

[21] = system: Mus musculus; assay: Suppression of epidermal and dermal cell proliferation in C57 mouse model of IMQ-induced psoriasis assessed as reduction in Ki67 expression in back skin psoriatic lesions at 120 mg/kg, ig administered starting from day 3 post IMQ-challenge and measured 2 days post-last dose of IMQ by immunohistochemical analysis relative to control; format: functional; conditions: C57, topical
Method in brief: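 C57 mice given 5% imiquimod cream on back skin q.d. for seven days. Gavage q.d. at 60 or 120 mg/kg from day 3, n = 6 per group. Back-skin frozen sections (6 µm) stained for Ki67 by IHC. % Ki67+ of total cells quantified and normalized to IMQ-only model group. Two-tailed t-test, mean ± SD.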

[22] = molecular target: Mitogen-activated protein kinase kinase kinase 14 (Mus musculus) (UniProt Q9WUL6); assay: In vivo inhibition of NIK in C57 mouse model of IMQ-induced psoriasis assessed as reduction in NF-kappaB signalling in back skin by measuring decrease in mRNA IL-6 level at 60 to 120 mg/kg, po administered starting from day 3 post IMQ-challenge and measured 2 days post-last dose of IMQ by qPCR analysis; format: functional, organism-based
Method in brief: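 IMQ psoriasis model: 5% imiquimod cream applied to C57 mouse back skin once daily for seven days; oral dosing 60 or 120 mg/kg once daily from day 3, n = 6 per group. Back-skin mRNA measured by qPCR.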

With CC(O)(C#Cc1ccc(N2CCOCC2)c(Nc2ncnc3[nH]ccc23)c1)c1nccs1 (racemic) the IC50 [1] was 9.87 nM, the IC50 [2] was 9.7 nM and the IC50 [3] was 94.6 nM. For the same compound, the IC50 [4] was 183 nM, the inhibition at 1 µM [5] was 86.3% and the Ratio IC50 [6] was 4 to 20. For the same compound, the Ratio IC50 [7] was 4 to 20, the half-life [8] was 30.8 min and the microsomal CLint [9] was 43.3 µL/min/mg. The CLH [10] was 30.6 mL/min/kg, the CLH [11] was 111 mL/min/kg and the CLH [12] was 81 mL/min/kg. For the same compound, the half-life [13] was 56.6 min, the AUC(0-inf) [14] was 2680 ng·h/mL and the inhibition [15] was “Active”. The Activity [16] was “Active”, the Activity [17] was “Active” and the Activity [18] was “Active”. For the same compound, the Activity [19] was “Active”, the inhibition [20] was “Active” and the inhibition in vivo at 120 mg/kg [21] was 83%. For the same compound, the inhibition [22] was “Active”.
